{"source": "ChEMBL document CHEMBL3352584", "about": "“Novel DNA gyrase inhibiting spiropyrimidinetriones with a benzisoxazole scaffold: SAR and in vivo characterization” (J Med Chem, 2014)", "key": {"[1]": {"test_system": "Haemophilus influenzae", "experiment": "Antimicrobial activity against Haemophilus influenzae by broth microdilution method", "format": "functional", "how_it_was_run": "(§1)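 Broth microdilution following CLSI guidelines. Values under 12.5 μM are averages of three or more replicates.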"}, "[2]": {"test_system": "Staphylococcus aureus", "experiment": "Antimicrobial activity against methicillin-sensitive Staphylococcus aureus ARC516 infected in mouse at 3 to 100 mg/kg/day, ip starting 2 hrs after infection", "format": "functional, organism-based", "how_it_was_run": "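CD-1 mouse thighs infected with mid-log S. aureus ARC516 at a target inoculum of 5 × 10⁵ CFU. Groups of five received ip compound in DMA:TEG:saline 40/40/20, either q24h or q6h, from 2 h post-infection. Mice were killed 24 h after treatment start and thigh homogenates plated on tryptic soy agar (37 °C overnight) for CFU/g. Neutropenia was induced with ip cyclophosphamide, 150 mg/kg on day −4 and 100 mg/kg on day −1.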"}, "[3]": {"test_system": "Staphylococcus aureus", "experiment": "Inhibition of cell wall biosynthesis in methicillin-sensitive Staphylococcus aureus by [14C]-N-acetylglucosamine incorporation assay", "format": "functional, organism-based"}, "[4]": {"test_system": "Rattus norvegicus", "experiment": "fAUC in Wistar Hannover rat at 500 mg/kg, po dosed once daily for 14 days measured on day 14", "format": "ADME, organism-based", "set-up": "dose 500 mg/kg, route oral", "settings": "in vivo, 336 h"}, "[5]": {"target": "DNA gyrase (Escherichia coli, UniProt P0AES4+P0AES6)", "experiment": "Inhibition of Escherichia coli DNA gyrase using fluorescence-tagged DNA by fluorescenct polarization assay", "format": "protein-complex assay", "how_it_was_run": "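E. coli DNA gyrase supercoiling assay. The read-out was differential binding of a fluorescence-tagged DNA to relaxed versus supercoiled DNA, giving IC50.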"}, "[6]": {"test_system": "Streptococcus pyogenes", "experiment": "Antimicrobial activity against Streptococcus pyogenes by broth microdilution method", "format": "functional", "how_it_was_run": "as §1"}, "[7]": {"test_system": "Streptococcus pneumoniae", "experiment": "Antimicrobial activity against Streptococcus pneumoniae 2800 harboring GyrB K143I/T172A mutant by broth microdilution method", "format": "functional"}, "[8]": {"test_system": "Staphylococcus aureus", "experiment": "Antimicrobial activity against methicillin-sensitive Staphylococcus aureus ARC516 infected in immunosupressed mouse administered as single ip dose starting 2 hrs after infection", "format": "functional, organism-based"}, "[9]": {"test_system": "Staphylococcus aureus", "experiment": "Antimicrobial activity against methicillin-sensitive Staphylococcus aureus by broth microdilution method", "format": "functional", "how_it_was_run": "as §1"}, "[10]": {"test_system": "Rattus norvegicus", "experiment": "Toxicity in Wistar Hannover rat at 250 to 500 mg/kg, po administered once daily for 14 days", "format": "organism-based", "set-up": "dose 250-500 mg/kg, route oral", "settings": "in vivo, 336 h", "how_it_was_run": "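Repeat-dose oral study in Wistar Hannover rats, three males and three females per group, dosed once daily for 14 days at 0, 250, 500 or 750 mg/kg/day and necropsied on day 15. Endpoints were clinical signs, body weight, food intake, temperature, hematology, plasma chemistry, toxicokinetics, and gross and microscopic pathology.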"}, "[11]": {"test_system": "Staphylococcus aureus", "experiment": "Inhibition of RNA synthesis in methicillin-sensitive Staphylococcus aureus by [3H]-uridine incorporation assay", "format": "functional, organism-based"}, "[12]": {"experiment": "Clearance in mouse at 3 mg/kg, iv or at 10 mg/kg, po by LC-MS/MS method", "format": "ADME, organism-based", "settings": "in vivo", "how_it_was_run": "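Male mice (CD-1) or male Wistar Hannover rats, three per experiment, given a 15 min iv infusion at 3 mg/kg or oral dosing at 10 mg/kg. Vehicle was DMA:TEG:saline 40/40/20 for mice and meglumine/cyclodextrin for rats. Serial jugular blood was taken over 0–24 h, plasma analysed by LC-MS/MS, and a noncompartmental analysis used. Mean values are given.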"}}, "note": "pIC50: −log10 of the molar value."}
{"smiles": "Cc1noc2c(F)c3c(cc12)CC1(C(=O)NC(=O)NC1=O)[C@H]1[C@H](C)O[C@H](C)CN31", "values": [{"measurement": "MIC", "setting": "[1]", "value": 1, "unit": "µM"}, {"measurement": "Activity", "setting": "[2]", "value": "Dose-dependent effect"}, {"measurement": "IC50", "setting": "[3]", "value": 8, "unit": "µg/mL"}, {"measurement": "fAUC", "setting": "[4]", "value": 700, "unit": "µM·h"}, {"measurement": "pIC50", "setting": "[5]", "value": 6.54}, {"measurement": "MIC", "setting": "[6]", "value": 6.2, "unit": "µM"}, {"measurement": "MIC", "setting": "[7]", "value": 4, "unit": "µg/mL"}, {"measurement": "Activity", "setting": "[8]", "value": "Dose-dependent effect"}, {"measurement": "MIC", "setting": "[9]", "value": 1, "unit": "µM"}, {"measurement": "Activity", "setting": "[10]", "value": "Non-toxic"}, {"measurement": "IC50", "setting": "[11]", "value": 5, "unit": "µg/mL"}, {"measurement": "clearance", "setting": "[12]", "value": 38, "unit": "mL/min/kg"}]}
